Compound activity as filed in PubChem.
Most compounds without a hit are left out; they make up all but 3% or so of the library.
S1P3 ag – human S1P3 receptor agonists, primary screen, cell-based, primary and confirmation, NFAT-BLA reporter; S1P3 NFAT-BLA reporter cells, agonism, FRET ratio; relative to 1 µM S1P, basal subtracted; activation, % at 4.5 µM; 60,000 compounds, 0.1% hits; AID 373, 2006;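 active = activation above the screen-wide mean plus 3 SD, cut at about 4.5% in these data, passing the limit was not always enough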
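Measure – % activation relative to 1 µM S1P (100%), per plate · System – stable CHO line with human S1P3, Gα16, NFAT-BLA reporter · Timing – cells plated overnight, compound 4 h 37 °C, substrate 2 h RT · Technique – fluorescent BLA substrate, ex 405 nm, em 460/535 nm ratio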
S1P1 ag-PAM – S1P1 agonists and agonism potentiators, primary screen, cell-based, primary and confirmation screens, CRE-bla reporter | Sphingosine 1-phosphate receptor 1 (Homo sapiens), P21453 | S1P1 CRE-bla cells, forskolin, beta-lactamase FRET, potentiator mode; S1P1 agonist co-added at EC20, 2 nM; 100% = saturating reference agonist, 0% = basal | activation, % at 9.5 µM | 56,000 compounds, 0.57% hits | AID 449, 2006;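 active = activation above a cutoff set at the mean activation of all tested compounds plus 3 SD, cut at about 54% in these data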;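 note: forskolin at 4 µM as EC80 and the EC20 agonist is SEW2871; 100% = SEW2871 at its EC100 plus forskolin at EC80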
Target sequence (P21453 whole entry, looked up): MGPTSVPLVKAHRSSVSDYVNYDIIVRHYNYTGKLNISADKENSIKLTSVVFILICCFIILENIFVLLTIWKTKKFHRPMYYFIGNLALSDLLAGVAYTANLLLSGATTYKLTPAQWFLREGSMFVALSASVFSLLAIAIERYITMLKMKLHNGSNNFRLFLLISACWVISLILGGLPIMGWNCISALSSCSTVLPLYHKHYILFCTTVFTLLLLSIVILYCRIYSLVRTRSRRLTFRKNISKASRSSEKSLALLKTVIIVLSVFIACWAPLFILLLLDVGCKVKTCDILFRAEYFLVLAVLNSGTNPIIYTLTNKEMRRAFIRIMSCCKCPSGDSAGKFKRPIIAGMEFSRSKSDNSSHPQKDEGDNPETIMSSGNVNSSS
5-HT1A blocker – human 5-HT1a receptor antagonists, primary screen, cell-based, CHO, Ga15 NFAT-bla reporter | 5-hydroxytryptamine receptor 1A (Homo sapiens), P08908 | CHO 5-HT1a Ga15 NFAT-bla reporter, antagonist mode | inhibition, % at 10 µM | 62,000 compounds, 0.68% hits;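 active = inhibition above the mean of all tested compounds plus 3 SD, cut at about 43% in these data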;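 note: receptor stimulated by 5-CT agonist at 100 nM near EC80; beta-lactamase reporter measured by ratiometric fluorescence of a cleavable substrate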
HTR1E agonist – 5-HT1E receptor agonists, primary screen, cell-based, HTS; AID 574, 2007; CHO 5-HT1E Ga15 NFAT-bla reporter, FRET; 0% DMSO wells, 100% control agonist wells; 5-hydroxytryptamine receptor 1E (Homo sapiens), P28566; 65,000 compounds, 0.69% hits; activation, % at 6 µM;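 active = activation above a set limit, the screen-wide mean activation plus 3 SD, cut at about 8.5% in these data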;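 note: 100% = positive control agonist at 1 µM giving full maximal response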
Target sequence (P28566 whole entry, looked up): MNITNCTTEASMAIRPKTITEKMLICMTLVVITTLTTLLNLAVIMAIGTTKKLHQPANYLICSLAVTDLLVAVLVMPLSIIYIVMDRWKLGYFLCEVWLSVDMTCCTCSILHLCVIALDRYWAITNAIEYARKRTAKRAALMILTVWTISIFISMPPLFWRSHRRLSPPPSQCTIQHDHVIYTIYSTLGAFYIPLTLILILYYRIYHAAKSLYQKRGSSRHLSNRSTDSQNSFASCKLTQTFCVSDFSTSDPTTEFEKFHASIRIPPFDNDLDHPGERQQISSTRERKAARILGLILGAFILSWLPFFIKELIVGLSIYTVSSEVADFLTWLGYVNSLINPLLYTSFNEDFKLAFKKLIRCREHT
HTR1E antagonist – 5-HT1E receptor antagonists, primary screen, cell-based, HTS; 5-hydroxytryptamine receptor 1E (Homo sapiens), P28566; CHO 5-HT1E Ga15 NFAT-bla reporter, FRET, antagonist; inhibition, % at 6 µM; 65,000 compounds, 0.99% hits; AID 571, 2007;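 active = inhibition above a set limit, the mean inhibition across every tested compound plus 3 SD, cut at about 29% in these data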;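 note: signal is the 460 over 535 nm emission ratio of beta-lactamase substrate; 0% = agonist plus DMSO wells and 100% = wells without agonist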
5HT1a ag – human 5-HT1a receptor agonists, primary screen, cell-based, CHO, Ga15 NFAT-bla reporter | 5-hydroxytryptamine receptor 1A (Homo sapiens), P08908 | CHO 5-HT1a Ga15 NFAT-bla reporter, FRET ratio; 0% basal, 100% maximal reference agonist | activation, % at 10 µM | 65,000 compounds, 0.56% hits;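 active = activation above the screen-wide mean activation plus 3 SD, cut at about 19% in these data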;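 note: 0% = DMSO wells and 100% = 5-CT at EC100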
* marks the source's active call; other numbers are inactive results; . = no result given.

SMILES | S1P3 ag | S1P1 ag-PAM | 5-HT1A blocker | HTR1E agonist | HTR1E antagonist | 5HT1a ag
O=C(Nc1ccc(N2CCOCC2)c(Cl)c1)c1cccnc1 | -0.4 | -3.3 | 8.3 | -1.0 | 5.9 | -3.4
COc1ccc(CCNC(=O)c2ccn[nH]2)cc1OC | -0.1 | -22.2 | -15.0 | 0.8 | 8.2 | -3.0
Clc1ccc2nc(NC3=NCN(CCN4CCOCC4)CN3)nc(-c3ccccc3)c2c1 | -1.0 | -21.8 | -5.6 | 1.0 | -1.5 | -3.4
COc1ccc(-c2cc(C(F)(F)F)nc(SCC(=O)Nc3cc(C)on3)n2)cc1 | -1.1 | 7.3 | 9.9 | -1.1 | 1.5 | -1.4
O=C(CSc1nc2ccccc2o1)Nc1ccc(N2CCOCC2)c(Cl)c1 | -1.7 | 118.8* | -3.5 | -0.2 | 12.1 | 1.1
COc1cccc(OCCOc2c(OC)cccc2OC)c1 | -1.0 | . | 7.7 | 0.4 | 1.7 | -1.3
CC(C)n1c(=NC(=O)c2ccco2)c(C#N)cc2c(=O)n3ccccc3cc21 | 1.8 | -104.6 | -6.5 | 9.2* | 3.9 | 29.1*
N#CCCCSc1nnc(-c2ccccn2)o1 | -0.4 | -7.8 | -7.6 | 1.4 | 0.6 | -3.0
CCN(CC)S(=O)(=O)c1ccc(/C(O)=C(\C#N)c2nc3ccccc3n2C)cc1 | -0.5 | 10.6 | -22.7 | 0.0 | 38.8* | 15.2
CCOC(=O)c1c(C)oc(/N=C/c2ccccc2O)c1C#N | -1.0 | 6.2 | 10.8 | -1.3 | 12.3 | -5.8
Cc1ccccc1-n1c(SCc2ccccn2)nc2n[nH]c(C)c2c1=N | -0.3 | -21.6 | -93.3 | 0.8 | 56.8* | 5.2
CCn1c(C(=O)N2CCC(C(=O)NCc3ccc4c(c3)OCO4)CC2)cc2sccc21 | -1.4 | 6.4 | 4.6 | 0.7 | 1.6 | 19.6*
Cc1cc(C)cc(N2C(=O)C3C4C=CC(C4)C3C2=O)c1 (stereo not drawn) | 0.1 | -31.5 | 6.1 | -0.4 | 4.1 | -8.0
CCc1nn(C(C)C(=O)N2CCc3ccccc3C2)c(=O)c2cc3occc3n12 (stereo not drawn) | 0.9 | 7.7 | -6.2 | -0.1 | -6.9 | 1.6
N#CCCN(C1CCCCC1)S(=O)(=O)CCOc1ccccc1 | -0.4 | 4.0 | 15.1 | -0.6 | 1.7 | 0.5
COc1cccc(CNCc2ccccn2)c1OC | -1.1 | -13.1 | -9.8 | 10.9* | 2.1 | -0.5
CCOC(=O)c1[nH]c(C)c(/C=N/O)c1C | -1.7 | 4.9 | 10.9 | 9.8* | 8.3 | -3.0
CCN(CC)c1ccc2cc(NC(=O)CCC(=O)O)c(=O)oc2c1 | -1.6 | 58.0* | 40.5 | -0.1 | 55.4* | -3.4
Cc1ccc(Cl)cc1N1CCN(C(=O)CCC(=O)O)CC1 | . | . | 6.0 | 14.1* | 0.7 | -0.9
Cc1c(/C=N/n2cnnc2)c2ccccc2n1CCOc1ccccc1 | -0.2 | -48.2 | -8.6 | 1.0 | 33.7* | 2.5
O=c1c2ccccc2nc(SCc2cn3ccsc3n2)n1-c1ccccc1 | -0.2 | -40.0 | -1.2 | 0.5 | 37.6* | 1.0
O=C(CSc1nccn1-c1ccc(Cl)cc1)NCc1ccc2c(c1)OCO2 | -0.8 | 9.5 | -10.4 | 1.9 | -8.4 | -1.4
COCCn1c(COc2cccc(OC)c2)nnc1SCC(=O)N1CCOCC1 | 0.0 | 1.9 | 3.6 | 18.8* | 0.8 | 1.2
CN(CC1CCCO1)S(=O)(=O)c1ccc(C(=O)Nc2nc3cc4c(cc3s2)OCO4)cc1 (stereo not drawn) | -1.5 | 28.8 | -8.1 | 1.2 | 1.4 | 2.6
Cc1csc(SCC(=O)c2cc(C)n(Cc3cccs3)c2C)n1 | -0.4 | 86.3* | 8.4 | 0.1 | -3.4 | -1.6
SMILES | S1P3 ag | S1P1 ag-PAM | 5-HT1A blocker | HTR1E agonist | HTR1E antagonist | 5HT1a ag
O=c1cc(-c2ccccc2)c2ccc(O)c(CN3CCCCC3)c2o1 | -1.0 | 2.4 | 6.1 | -0.3 | 15.1 | -0.7
Cc1sc2ncnc(SCC(=O)NC(=O)NCc3ccco3)c2c1C | -0.5 | -28.4 | 27.2 | -0.1 | 27.8 | 98.4*
N#Cc1nc(COc2ccc(Cl)cc2)oc1N1CCCCCC1 | -1.2 | . | 28.4 | -0.4 | 15.1 | -2.0
CC(=O)c1ccc(N2CCN(C(=O)c3ccc(OCc4c(C)noc4C)cc3)CC2)cc1 | 0.7 | 6.3 | -1.9 | 0.1 | 5.3 | -1.6
CCNc1nc(NC(C)(C)C)nc(N(C#N)CC)n1 | 1.3 | -71.7 | -6.7 | 0.4 | 29.0* | 2.2
O=C(CCc1nc(-c2ccccc2F)no1)Nc1ccc(Oc2ccccc2)cc1 | -0.6 | 127.5* | 11.4 | -0.4 | 5.4 | 0.8
Cc1nnc(SCC(=O)N2CCN(Cc3ccccc3)CC2)s1 | -0.2 | . | -5.2 | -0.1 | -7.5 | 0.2
CC(C)[C@H](NC(=O)OC(C)(C)C)c1nnc(S(=O)(=O)Cc2c(F)cccc2Cl)o1 | -0.9 | 17.8 | 78.7* | 1.2 | 67.3* | 5.3
COc1cc(-c2nc(-c3cccc(C)c3)no2)cc(OC)c1OC | -1.0 | -17.6 | -0.7 | 0.3 | -32.1 | -2.8
O=C(CCN1C(=O)c2ccccc2C1=O)N1CCC(c2ccccc2)C1 (stereo not drawn) | 0.6 | . | -6.4 | 0.7 | -4.6 | 31.5*
O=C1c2[nH]nc(-c3ccccc3O)c2C(c2ccccc2)N1Cc1ccco1 (stereo not drawn) | -1.9 | -9.9 | 44.4* | 0.3 | -7.8 | 1.7
Nc1nc2c3ccccc3nc(Cc3ccccc3)n2n1 | -0.1 | -35.0 | -11.0 | 0.4 | 8.6 | -1.3
Cc1cccn2c(=O)c3cc(C#N)c(=NC(=O)c4ccncc4)n(Cc4ccco4)c3nc12 | 0.0 | -2.8 | -5.2 | 0.7 | -2.1 | 1.8
Cc1cc2nc(NC3=NCN(CCCN4CCOCC4)CN3)nc(C)c2cc1C | -1.4 | -5.4 | -0.6 | -0.4 | -1.6 | -1.0
N=c1n(Cc2ccccc2)c2ccccc2n1CC(O)COc1ccccc1 (stereo not drawn) | -0.7 | -15.3 | 22.0 | -0.5 | 4.6 | 19.7*
COc1ccccc1OCC(O)Cn1c(=N)n(CCN2CCCCC2)c2ccccc21 (stereo not drawn) | . | . | 71.2* | -0.7 | 5.5 | 0.1
Cc1cc(NC(=O)C2CCCC2)nc2c1c(=O)oc1ccccc12 | . | . | -19.8 | -1.4 | -2.0 | 4.0
COc1ccc(C(=O)N2CCCC(c3nc(-c4ccc(OC)c(OC)c4)no3)C2)c(OC)c1 (stereo not drawn) | -1.2 | 54.7 | -10.9 | 0.5 | -3.8 | 20.4*
CCCc1cc(C(=O)N2CCN(C(c3ccccc3)c3ccccc3)CC2)no1 | -1.0 | 66.3 | 6.6 | -0.5 | 5.1 | -0.4
